Values after ≈ are worked out from the molar mass of the structure shown.
Assays:
Escherichia coli = test: Antibacterial activity against Escherichia coli MTCC 443 after 24 hrs by micro-broth dilution method; type: functional; conditions: MTCC 443, 24 h
Aspergillus fumigatus = test: Antifungal activity against Aspergillus fumigatus MTCC 3008 after 48 hrs by micro-broth dilution method; type: functional; conditions: MTCC 3008, 48 h
Vibrio cholerae = test: Antibacterial activity against Vibrio cholerae MTCC 3906 after 24 hrs by micro-broth dilution method; type: functional; conditions: MTCC 3906, 24 h
Clostridium tetani = test: Antibacterial activity against Clostridium tetani MTCC 449 after 24 hrs by micro-broth dilution method; type: functional; conditions: MTCC 449, 24 h
Candida albicans = test: Antifungal activity against Candida albicans MTCC 227 after 48 hrs by micro-broth dilution method; type: functional; conditions: MTCC 227, 48 h
[1] = test system: Mycobacterium tuberculosis; test: Antitubercular activity against Mycobacterium tuberculosis H37Rv at 250 ug/mL; type: functional; conditions: read-out: GI
How it was run: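 M. tuberculosis H37Rv tested on conventional L.J. (Löwenstein–Jensen) medium; activity read as percent growth inhibition.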

Salmonella typhi = test: Antibacterial activity against Salmonella typhi MTCC 98 after 24 hrs by micro-broth dilution method; type: functional, Salmonella enterica subsp. enterica serovar Typhi; conditions: Salmonella enterica, MTCC 98, 24 h
Bacillus subtilis = test: Antibacterial activity against Bacillus subtilis MTCC 441 after 24 hrs by micro-broth dilution method; type: functional; conditions: MTCC 441, 24 h
[2] = Antioxidant activity assessed as ascorbic acid equivalent/100g at 200 ug/mL by FRAP assay; type: functional
Streptococcus pneumoniae = test: Antibacterial activity against Streptococcus pneumoniae MTCC 1936 after 24 hrs by micro-broth dilution method; type: functional; conditions: MTCC 1936, 24 h

| Compound | MIC (Escherichia coli) [mg/L] | MIC (Aspergillus fumigatus) [mg/L] | MIC (Vibrio cholerae) [mg/L] | MIC (Clostridium tetani) [mg/L] | MIC (Candida albicans) [mg/L] | inhibition of growth at 250 µg/mL [1] [%] | MIC (Salmonella typhi) [mg/L] | MIC (Bacillus subtilis) [mg/L] | Activity [2] [mmol] | MIC (Streptococcus pneumoniae) [mg/L] |
| --- | --- | --- | --- | --- | --- | --- | --- | --- | --- | --- |
| C=CCN1c2ccccc2NC2=C(C(=O)CCC2)C1c1cc2ccc(Cl)cc2n(CC=C)c1=O (stereo unspecified) | 62.5 (≈ 132 µM) | > 250 | 250 (≈ 530 µM) | 500 (≈ 1060 µM) | > 250 | 76 | 200 (≈ 424 µM) | 250 (≈ 530 µM) | 361 | > 250 |
| C=CCN1c2ccccc2NC2=C(C(=O)CC(C)(C)C2)C1c1cc2cc(C)ccc2n(CC=C)c1=O (stereo unspecified) | 100 (≈ 208 µM) | 250 (≈ 521 µM) | > 250 | 250 (≈ 521 µM) | > 250 | < 50 | 200 (≈ 417 µM) | > 250 | 292 | 250 (≈ 521 µM) |
| C=CCn1c(=O)c(C2Nc3ccccc3NC3=C2C(=O)CCC3)cc2cc(C)ccc21 (stereo unspecified) | 250 (≈ 608 µM) | > 250 | 500 (≈ 1220 µM) | 100 (≈ 243 µM) | > 250 | 58 | 250 (≈ 608 µM) | 250 (≈ 608 µM) | 499 | > 250 |
| C=CCn1c(=O)c(C2Nc3ccccc3NC3=C2C(=O)CCC3)cc2ccccc21 (stereo unspecified) | 200 (≈ 503 µM) | > 250 | 200 (≈ 503 µM) | 250 (≈ 629 µM) | > 250 | < 50 | 250 (≈ 629 µM) | 250 (≈ 629 µM) | 347 | 200 (≈ 503 µM) |
| C=CCN1c2ccccc2NC2=C(C(=O)CC(C)(C)C2)C1c1cc2ccc(C)cc2n(CC=C)c1=O (stereo unspecified) | 200 (≈ 417 µM) | > 250 | > 250 | 250 (≈ 521 µM) | > 250 | 67 | 250 (≈ 521 µM) | 250 (≈ 521 µM) | 358 | 250 (≈ 521 µM) |
| C=CCN1c2ccccc2NC2=C(C(=O)CCC2)C1c1cc2ccc(C)cc2n(CC=C)c1=O (stereo unspecified) | > 250 | > 250 | 100 (≈ 221 µM) | 500 (≈ 1110 µM) | 250 (≈ 554 µM) | 64 | 200 (≈ 443 µM) | 250 (≈ 554 µM) | 382 | > 250 |
| C=CCN1c2ccccc2NC2=C(C(=O)CC(C)(C)C2)C1c1cc2ccc(Cl)cc2n(CC=C)c1=O (stereo unspecified) | > 250 | > 250 | 500 (≈ 1000 µM) | 500 (≈ 1000 µM) | > 250 | < 50 | > 250 | > 250 | 401 | > 250 |
| C=CCN1c2ccccc2NC2=C(C(=O)CCC2)C1c1cc2ccccc2n(CC=C)c1=O (stereo unspecified) | > 250 | 250 (≈ 571 µM) | 100 (≈ 229 µM) | 200 (≈ 457 µM) | > 250 | 51 | 250 (≈ 571 µM) | 100 (≈ 229 µM) | 389 | 100 (≈ 229 µM) |
| C=CCN1c2ccccc2NC2=C(C(=O)CC(C)(C)C2)C1c1cc2ccccc2n(CC=C)c1=O (stereo unspecified) | 250 (≈ 537 µM) | > 250 | > 250 | 500 (≈ 1070 µM) | 250 (≈ 537 µM) | < 50 | > 250 | > 250 | 266 | > 250 |
| CCn1cc(C(=O)O)c(=O)c2cc(F)c(N3CCNCC3)cc21 [NORFLOXACIN] | 10 (≈ 31.3 µM) |  | 10 (≈ 31.3 µM) | 50 (≈ 157 µM) |  |  | 10 (≈ 31.3 µM) | 100 (≈ 313 µM) |  | 10 (≈ 31.3 µM) |
| C=CCN1c2ccccc2NC2=C(C(=O)CCC2)C1c1cc2cc(C)ccc2n(CC=C)c1=O (stereo unspecified) | 250 (≈ 554 µM) | 250 (≈ 554 µM) | 250 (≈ 554 µM) | 250 (≈ 554 µM) | > 250 | < 50 | 250 (≈ 554 µM) | 200 (≈ 443 µM) | 499 | > 250 |
| C=CCn1c(=O)c(C2Nc3ccccc3NC3=C2C(=O)CC(C)(C)C3)cc2cc(C)ccc21 (stereo unspecified) | > 250 | 250 (≈ 569 µM) | 250 (≈ 569 µM) | 500 (≈ 1140 µM) | > 250 | 96 | 250 (≈ 569 µM) | 200 (≈ 455 µM) | 462 | 250 (≈ 569 µM) |

From ChEMBL document CHEMBL2034858, “An efficient one-pot synthesis, structure, antimicrobial and antioxidant investigations of some novel quinolyldibenzo[b,e][1,4]diazepinones” (2012)
